In ChEMBL document CHEMBL1156229, “Pharmacophore development and application toward the identification of novel, small-molecule autotaxin inhibitors” (J Med Chem, 2010):
Calls of active or inactive are those of the source. The rule behind the calls is not given here.

What was measured:
Autotaxin [1] = biological target: T1, Autotaxin (Homo sapiens, UniProt Q13822); test: Inhibition of human recombinant C-terminal FLAG-tagged autotaxin expressed in baculovirus-infected Sf9 cells assessed as FS-3 hydrolysis at 10 uM relative to control
Method in brief: (§1)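 Single-dose screen: inhibitor 10 μM final, purified recombinant human ATX 8.3 nM, FS-3 1 μM, fatty acid free BSA 30 μM in Tris pH 8 buffer (1 mM MgCl2, 1 mM CaCl2, 3 mM KCl, 140 mM NaCl), 37 °C. Fluorescence (ex 485/em 538) read every 2 min; percent activity vs vehicle after no-ATX subtraction at 1 h; mean ± SD of three wells.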

Autotaxin [2] = biological target: T1, Autotaxin; test: Inhibition of human recombinant C-terminal FLAG-tagged autotaxin expressed in baculovirus-infected Sf9 cells using lysophosphatidylcholine as substrate assessed as choline release by Amplex red reagent assay
Method in brief: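 LPC 16:0 100 μM with purified human ATX 8.3 nM and inhibitor 10 μM final, 30 μM fatty acid free BSA, 50 mM Tris/5 mM CaCl2 pH 7.4, 37 °C. Choline detected by choline oxidase 0.1 U/mL, HRP 1 U/mL, Amplex Red 10 μM; fluorescence ex 560/em 590 every 2 min, percent of vehicle at 1 h after no-ATX subtraction; mean ± SD of three wells.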

Autotaxin [3] = biological target: T1, Autotaxin; test: Inhibition of autotaxin at 10 uM; method in brief: as §1
Autotaxin [4] = biological target: T1, Autotaxin; test: Inhibition of human recombinant C-terminal FLAG-tagged autotaxin expressed in baculovirus-infected Sf9 cells assessed as FS-3 hydrolysis at 0.03 uM; values are per cent of control
Autotaxin [5] = biological target: T1, Autotaxin; test: Inhibition of human recombinant C-terminal FLAG-tagged autotaxin expressed in baculovirus-infected Sf9 cells assessed as FS-3 hydrolysis at 3 uM; values are per cent of control
Autotaxin [6] = biological target: T1, Autotaxin; test: Inhibition of human recombinant C-terminal FLAG-tagged autotaxin expressed in baculovirus-infected Sf9 cells assessed as FS-3 hydrolysis at 0.1 uM; values are per cent of control
Autotaxin [7] = biological target: T1, Autotaxin; test: Inhibition of human recombinant C-terminal FLAG-tagged autotaxin expressed in baculovirus-infected Sf9 cells assessed as FS-3 hydrolysis
Method in brief: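 Dose response: final inhibitor 30, 10, 3, 1, 0.3, 0.1, 0.03 μM, plus 0.01 and 0.003 μM for some compounds; purified human ATX 8.3 nM, 1 μM FS-3, 30 μM fatty acid free BSA, Tris pH 8 buffer, 37 °C. Fluorescence ex 485/em 538 every 2 min; percent activity vs vehicle at 1 h after no-ATX background subtraction; mean of three wells.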

Autotaxin [8] = biological target: T1, Autotaxin; test: Inhibition of human recombinant C-terminal FLAG-tagged autotaxin expressed in baculovirus-infected Sf9 cells assessed as FS-3 hydrolysis at 1 uM; values are per cent of control
[9] = biological target: T2, Glycerophosphocholine cholinephosphodiesterase ENPP6 (Homo sapiens) (UniProt Q6UWR7); test: Inhibition of human recombinant C-terminal FLAG-tagged NPP6 expressed in baculovirus-infected Sf9 cells assessed as pNPPC hydrolysis at 10 uM relative to control
T2 sequence (whole entry): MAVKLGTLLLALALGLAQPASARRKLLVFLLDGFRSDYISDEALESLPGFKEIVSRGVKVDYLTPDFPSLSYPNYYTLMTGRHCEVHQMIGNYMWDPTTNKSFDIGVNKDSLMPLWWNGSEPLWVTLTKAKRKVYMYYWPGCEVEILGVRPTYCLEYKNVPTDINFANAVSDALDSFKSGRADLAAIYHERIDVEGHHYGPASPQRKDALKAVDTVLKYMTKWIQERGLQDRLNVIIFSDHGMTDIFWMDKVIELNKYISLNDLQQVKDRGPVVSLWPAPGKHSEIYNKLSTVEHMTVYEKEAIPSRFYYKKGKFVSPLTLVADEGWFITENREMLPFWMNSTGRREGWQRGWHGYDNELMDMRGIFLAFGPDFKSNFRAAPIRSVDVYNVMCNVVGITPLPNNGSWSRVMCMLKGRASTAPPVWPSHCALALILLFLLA
Method in brief: (§2)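 Purified Sf9-expressed FLAG-tagged enzyme 8.3 nM with inhibitor 10 μM final. NPP6: pNPPC 10 μM in 100 mM Tris-HCl, 500 mM NaCl, 0.05% Triton X-100, pH 9. NPP7: pNPPC 500 μM in 50 mM Tris HCl, 150 mM NaCl, 10 mM sodium taurocholate, pH 8. 37 °C, A405 every 2 min; percent activity vs vehicle at 1 h after no-enzyme subtraction; three wells.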

Autotaxin [10] = biological target: T1, Autotaxin; test: Inhibition of human recombinant C-terminal FLAG-tagged autotaxin expressed in baculovirus-infected Sf9 cells assessed as FS-3 hydrolysis at 30 uM; values are per cent of control
Autotaxin [11] = biological target: T1, Autotaxin; test: Noncompetitive inhibition of human recombinant C-terminal FLAG-tagged autotaxin expressed in baculovirus-infected Sf9 cells assessed as FS-3 hydrolysis by Michaelis-Menten method
[12] = biological target: T3, Ectonucleotide pyrophosphatase/phosphodiesterase family member 7 (Homo sapiens) (UniProt Q6UWV6); test: Inhibition of human recombinant C-terminal FLAG-tagged NPP7 expressed in baculovirus-infected Sf9 cells assessed as pNPPC hydrolysis at 10 uM relative to control; method in brief: as §2
T3 sequence (whole entry): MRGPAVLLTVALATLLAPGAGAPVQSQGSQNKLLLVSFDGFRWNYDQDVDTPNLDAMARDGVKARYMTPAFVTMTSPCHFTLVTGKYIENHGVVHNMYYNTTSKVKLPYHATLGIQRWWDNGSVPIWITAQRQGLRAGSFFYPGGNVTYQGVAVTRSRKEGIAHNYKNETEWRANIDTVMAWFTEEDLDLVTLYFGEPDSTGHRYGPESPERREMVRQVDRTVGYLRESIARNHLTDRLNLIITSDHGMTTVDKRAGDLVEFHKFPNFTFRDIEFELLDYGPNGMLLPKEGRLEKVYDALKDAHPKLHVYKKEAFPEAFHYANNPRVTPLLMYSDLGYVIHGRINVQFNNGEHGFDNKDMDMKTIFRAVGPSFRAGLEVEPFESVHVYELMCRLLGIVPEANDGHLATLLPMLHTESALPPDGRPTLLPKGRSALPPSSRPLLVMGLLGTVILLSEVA

Autotaxin [13] = biological target: T1, Autotaxin; test: Inhibition of human recombinant C-terminal FLAG-tagged autotaxin expressed in baculovirus-infected Sf9 cells assessed as FS-3 hydrolysis at 10 uM; values are per cent of control
Autotaxin [14] = biological target: T1, Autotaxin; test: Inhibition of human recombinant C-terminal FLAG-tagged autotaxin expressed in baculovirus-infected Sf9 cells assessed as FS-3 hydrolysis at 0.3 uM; values are per cent of control
Autotaxin [15] = biological target: T1, Autotaxin; test: Inhibition of human recombinant C-terminal FLAG-tagged autotaxin expressed in baculovirus-infected Sf9 cells assessed as FS-3 hydrolysis at 0.01 uM; values are per cent of control
Autotaxin [16] = biological target: T1, Autotaxin; test: Inhibition of human recombinant C-terminal FLAG-tagged autotaxin expressed in baculovirus-infected Sf9 cells assessed as FS-3 hydrolysis at 0.003 uM; values are per cent of control

inhibition (Autotaxin [1]) [%]	inhibition (Autotaxin [2])	IC50 (Autotaxin [7]) [µM]	SMILES	other results
82	–	1.31	Nc1c(/N=N/c2ccc(-c3ccc(/N=N/c4cc(S(=O)(=O)O)c5ccccc5c4N)cc3)cc2)cc(S(=O)(=O)O)c2ccccc12 [CONGO RED]	residual activity (Autotaxin [4]): 94.6%; residual activity (Autotaxin [5]): 36.7%; residual activity (Autotaxin [6]): 91.2%; residual activity (Autotaxin [8]): 54.9%; inhibition [9]: -3%; residual activity (Autotaxin [10]): 5.29%; Ki (Autotaxin [11]): 1.89 µM; inhibition [12]: 2%; residual activity (Autotaxin [13]): 14.6%; residual activity (Autotaxin [14]): 77.3%; residual activity (Autotaxin [15]): 99.8%; residual activity (Autotaxin [16]): 99.9%
74	–	5.4	CC(=O)Nc1cc(/N=N/c2ccc(NC(=O)c3ccc(N)cc3)cc2C)c(S(=O)(=O)O)cc1/N=N/c1ccc(/N=N/c2ccc(S(=O)(=O)O)cc2)cc1	–
80	–	12	Cc1cccc(/N=N/c2c(S(=O)(=O)O)cc3cc(NC(=O)Nc4ccc5c(O)c(/N=N/c6ccc7cc(S(=O)(=O)O)ccc7c6)c(S(=O)(=O)O)cc5c4)ccc3c2O)c1	–
72	–	8.9	O=C(Nc1ccc2cc(S(=O)(=O)O)ccc2c1)c1ccc(/N=N/c2c(S(=O)(=O)O)cc3cc(S(=O)(=O)O)cc(NC(=O)c4ccccc4)c3c2O)cc1	–

Second part, the molecule before the results:

SMILES	inhibition (Autotaxin [1]) [%]	inhibition (Autotaxin [2])	IC50 (Autotaxin [7]) [µM]	other results
O=C(Nc1ccc(C(=O)Nc2cc(S(=O)(=O)O)cc3cccc(S(=O)(=O)O)c23)cc1)Nc1ccc(C(=O)Nc2cc(S(=O)(=O)O)cc3cccc(S(=O)(=O)O)c23)cc1	-5	Active	–	–
COc1c(C=O)c(O)cc2c1C(=O)c1ccccc1C2=O	–	–	–	inhibition (Autotaxin [3]): 70%
CC1=NN(c2ccc(/C=C/c3ccc(NC(=O)Nc4ccc(/C=C/c5ccc(N6N=C(C)C(/N=N/c7ccccc7C(=O)O)C6=O)cc5S(=O)(=O)O)c(S(=O)(=O)O)c4)cc3S(=O)(=O)O)c(S(=O)(=O)O)c2)C(=O)C1/N=N/c1ccccc1C(=O)O (stereo unspecified)	13	Active	–	–
O=S(=O)(O)c1cc(O)c2ccc(Nc3ccc4c(O)cc(S(=O)(=O)O)cc4c3)cc2c1	11	Active	–	–
Nc1ccc2cc(S(=O)(=O)O)cc(O)c2c1/N=N/c1ccc(NC(=O)c2ccc(C(=O)Nc3ccc(/N=N/c4c(N)ccc5cc(S(=O)(=O)O)cc(O)c45)c(S(=O)(=O)O)c3)cc2)cc1S(=O)(=O)O	52	–	9.8	–
O=C(Nc1ccc(/C=C/c2ccc(NC(=O)c3cc(S(=O)(=O)O)c4cccnc4c3O)cc2S(=O)(=O)O)c(S(=O)(=O)O)c1)c1cc(S(=O)(=O)O)c2cccnc2c1O	53	–	7.4	–
